Drawing on ChEMBL document CHEMBL1177652 (Bioorg Med Chem, 2010), this text covers IC50, inhibition in vivo and Activity for ten compounds.

The target of one data set is Acetylcholinesterase (Homo sapiens, UniProt P22303). The experiment in a line: Inhibition of human whole RBC AChE pretreated for 30 mins by Ellman technique. A general note: In Ellman's method for cholinesterases, released thiocholine reacts with DTNB.
Data set [1] has as its system Rattus norvegicus. The experiment in a line: Ex vivo inhibition of cholinesterase in Fischer-344 rat plasma at 10 mg/kg, ip after 60 mins by spectrophotometric analysis. Format: functional. The note with it: Fischer-344, Plasma, 1 h, route intraperitoneal. The essentials: (§1)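 Anesthetized rats given 10 mg/kg i.p.; predrug blood for resting activity, then samples 5 min to 24 hr, centrifuged, plasma frozen at −80° C. Thawed plasma (10 ul) in 0.1 M sodium phosphate pH 7.4 ± iso-OMPA, then DTNB plus S-butyrylthiocholine; 412 nm read 20 min later, r.t., duplicates. Iso-OMPA-sensitive difference expressed as percent of predrug level.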

Data set [2] deals with Rattus norvegicus. The experiment in a line: Ex vivo inhibition of cholinesterase in Fischer-344 rat plasma at 10 mg/kg, ip after 24 hrs by spectrophotometric analysis. Format: functional. The following applies: Fischer-344, Plasma, route intraperitoneal. The essentials: as §1
For data set [3], the system named is Rattus norvegicus. Put plainly: Toxicity in Fischer-344 rat assessed as tremor at 10 mg/kg, ip. Also on record: dose 10 mg/kg, route intraperitoneal. Format: organism-based. The following applies: in vivo.
Data set [4] deals with Rattus norvegicus. The experiment in a line: Toxicity in Fischer-344 rat assessed as lacrimation and salivation at 10 mg/kg, ip. The format is organism-based. Also noted: dose 10 mg/kg, route intraperitoneal. The following applies: in vivo.
In the next data set the target is Cholinesterase (Homo sapiens, UniProt P06276). Put plainly: Inhibition of human plasma BChE pretreated for 30 mins by Ellman technique. The format is cell-free.
Cholinesterase, sequence (P06276 whole entry): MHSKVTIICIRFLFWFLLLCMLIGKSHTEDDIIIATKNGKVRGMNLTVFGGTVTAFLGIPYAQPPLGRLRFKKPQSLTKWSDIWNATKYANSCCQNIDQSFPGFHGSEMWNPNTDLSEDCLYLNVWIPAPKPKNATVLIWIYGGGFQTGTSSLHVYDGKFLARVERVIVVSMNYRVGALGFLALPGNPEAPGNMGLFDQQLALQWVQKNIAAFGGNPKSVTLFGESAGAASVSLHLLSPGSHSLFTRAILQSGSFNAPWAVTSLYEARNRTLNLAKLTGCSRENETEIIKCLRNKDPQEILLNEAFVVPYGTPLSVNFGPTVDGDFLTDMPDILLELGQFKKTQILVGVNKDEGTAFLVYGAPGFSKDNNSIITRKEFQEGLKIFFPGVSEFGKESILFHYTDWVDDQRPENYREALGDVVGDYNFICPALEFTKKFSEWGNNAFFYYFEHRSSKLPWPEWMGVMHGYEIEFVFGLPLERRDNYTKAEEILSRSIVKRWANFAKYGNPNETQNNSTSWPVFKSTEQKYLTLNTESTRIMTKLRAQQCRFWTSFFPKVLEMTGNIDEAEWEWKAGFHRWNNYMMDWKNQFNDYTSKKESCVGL

Each structure is given as a SMILES string.

Acetylcholinesterase, sequence (P22303 whole entry): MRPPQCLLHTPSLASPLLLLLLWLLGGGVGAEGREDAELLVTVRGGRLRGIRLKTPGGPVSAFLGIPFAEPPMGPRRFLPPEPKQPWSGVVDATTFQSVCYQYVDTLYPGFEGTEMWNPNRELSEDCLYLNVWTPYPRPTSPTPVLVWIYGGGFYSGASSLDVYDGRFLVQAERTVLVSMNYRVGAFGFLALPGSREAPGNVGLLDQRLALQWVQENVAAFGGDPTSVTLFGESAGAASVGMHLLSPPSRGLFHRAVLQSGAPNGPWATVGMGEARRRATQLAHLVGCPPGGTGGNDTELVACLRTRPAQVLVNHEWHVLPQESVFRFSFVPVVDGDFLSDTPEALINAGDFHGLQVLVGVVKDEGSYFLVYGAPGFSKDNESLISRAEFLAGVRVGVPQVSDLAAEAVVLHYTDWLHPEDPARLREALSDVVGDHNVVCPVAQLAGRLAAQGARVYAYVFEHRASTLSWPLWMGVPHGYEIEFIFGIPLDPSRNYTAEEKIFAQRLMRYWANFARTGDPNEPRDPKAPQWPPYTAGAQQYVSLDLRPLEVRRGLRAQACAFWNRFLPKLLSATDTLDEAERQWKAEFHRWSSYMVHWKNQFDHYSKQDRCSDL

One may read the IC50 as the concentration needed to halve the response being measured. For orientation: inhibition in vivo means the percentage by which the read-out fell short of the control. A higher inhibition in vivo goes with a strong effect. For `CC(C)c1ccc(NC(=O)Oc2ccc3c(c2)[C@]2(C)CC[N+](C)(C)C2N3C)cc1.[Br-]` (some centres not stated), at Acetylcholinesterase, the IC50 is 145 nM. The inhibition in vivo at 10 mg/kg in the data set with Rattus norvegicus [1] came to 66%; with Rattus norvegicus [2], 33%. Besides, the Activity entry in the data set on Rattus norvegicus [3] and with Rattus norvegicus [4] was “Non-toxic” each time.

With `CC(C)c1ccc(NC(=O)Oc2ccc3c(c2)[C@]2(C)CC[N+](C)(CCc4ccccc4)C2N3C)cc1` (some centres not stated), the IC50 at Acetylcholinesterase came out at 300 nM.

For the compound `C[n+]1cccc(OC(=O)Nc2ccccc2)c1`, the IC50 at Acetylcholinesterase is over 30000 nM.

In the case of `C[N+](C)(C)c1cccc(OC(=O)Nc2ccccc2)c1`, the IC50 at Acetylcholinesterase was determined as 1870 nM; on Cholinesterase, 18000 nM.

`O=C(Nc1ccccc1)Oc1cccnc1`: the IC50 at Acetylcholinesterase and at Cholinesterase was over 30000 nM throughout.

Turning to `CN1c2ccc(OC(=O)Nc3ccccc3)cc2[C@]2(C)CC[N+](C)(C)C12` (some centres not stated), the IC50 at Acetylcholinesterase amounted to 25.4 nM.

`CN(C)C(=O)Oc1cccc([N+](C)(C)C)c1` [NEOSTIGMINE METHYLSULFATE]: the IC50 on Cholinesterase is 60 nM.

In the case of `CNC(=O)Oc1ccc2c(c1)[C@]1(C)CC[N+](C)(C)C1N2C` (some centres not stated), on Acetylcholinesterase, the IC50 was 26.1 nM.

In the case of `Cc1ccccc1NC(=O)Oc1ccc2c(c1)[C@]1(C)CC[N+](C)(C)C1N2C` (some centres not stated), the IC50 at Acetylcholinesterase stood at 14.6 nM.

Consider `CN(C)c1cccc(OC(=O)Nc2ccccc2)c1`, for which the IC50 on Acetylcholinesterase worked out at 2500 nM; at Cholinesterase, 18000 nM.
